Data reported in ChEMBL document CHEMBL4350955, “Novel Chemical Series of 5-Lipoxygenase-Activating Protein Inhibitors for Treatment of Coronary Artery Disease” (J Med Chem, 2019).
Values after ≈ are worked out from the molar mass of the structure shown.

Tests used:
CYP450 = CYP450 (Homo sapiens, UniProt P04798+P05177+P05181+P08684+P10632+P10635+P11509+P11712+P13584+P20813+P20815+P20853+P24462+P24903+P33260+P33261+P51589+P78329+P98187+Q02928+Q08477+Q16678+Q16696+Q5TCH4+Q6VVX0+Q7Z449+Q8TAV3+Q96SQ9+Q9HB55); assay: Inhibition of CYP450 assessed as maximum reduction in metabolite formation using coumarin based substrate by fluorescence assay; assay type: ADME, protein assay; conditions: probe coumarin based substrate
[1] = Distribution coefficient between octanol and sodium phosphate buffer, logD of the compound in pH 7.4 buffer by LC-MS/MS-based shake flask method
[2] = target: T1, Arachidonate 5-lipoxygenase-activating protein (Homo sapiens, UniProt P20292); assay: Inhibition of [3H]MK0591 binding to human FLAP expressed in […] cell membranes measured after 60 to 80 mins by scintillation counting method
T1 sequence (P20292 whole entry): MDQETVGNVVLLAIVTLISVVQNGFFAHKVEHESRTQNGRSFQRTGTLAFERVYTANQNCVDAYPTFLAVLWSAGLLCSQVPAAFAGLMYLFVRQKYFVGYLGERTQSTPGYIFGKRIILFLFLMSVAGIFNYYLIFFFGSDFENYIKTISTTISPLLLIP

[3] = target: T1, Arachidonate 5-lipoxygenase-activating protein; assay: (§1) Inhibition of FLAP in human whole blood assessed as reduction in calcium ionophore-stimulated LTB4 production preincubated for 30 mins followed by calcium ionophore stimulation and measured after 20 mins by EIA; assay type: tissue-based
[4] = Intrinsic clearance in cryopreserved human hepatocytes assessed as per million cells at 1 uM measured up to 60 mins by LC-MS/MS analysis; assay type: ADME, cell-based, Hepatocyte; conditions: read-out: CLH
[5] = Apparent permeability across apical to basolateral side in human Caco2 cells; conditions: Caco-2
[6] = target: Voltage-gated inwardly rectifying potassium channel KCNH2 (Homo sapiens, UniProt Q12809); assay: Inhibition of human ERG by high-throughput electrophysiology assay
physchem = conditions: phosphate buffer, pH 7.4
[7] = target: T2, Arachidonate 5-lipoxygenase-activating protein (Homo sapiens) (UniProt P20292); assay: as §1; assay type: tissue-based
T2 sequence (whole entry): T1 sequence (P20292 whole entry)

Cytochrome P450 2C9 = Cytochrome P450 2C9 (Homo sapiens, UniProt P11712); assay: Inhibition of recombinant human CYP2C9 expressed in Escherichia coli assessed as maximum reduction in metabolite formation using coumarin based substrate by fluorescence assay; assay type: ADME
hERG (KCNH2) = hERG (KCNH2) (Homo sapiens, UniProt Q12809); assay: Inhibition of human ERG at 10 uM high-throughput electrophysiology assay relative to control
[8] = Genotoxicity in Salmonella typhimurium by Ames test; assay type: toxicity; conditions: salmonella enterica subsp. enterica serovar typhimurium
How it was run: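 Two-strain Salmonella Ames test, with and without metabolic activation by rat liver S9 fraction; applied to amino pyrazole building blocks present in the series.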

[9] = Metabolic stability in human hepatocytes assessed as parent compound remaining; assay type: ADME, cell-based, Hepatocyte
[10] = Clearance in po or iv dosed Sprague-Dawley rat; assay type: ADME, organism-based; conditions: in vivo
[11] = Volume of distribution at steady state in po or iv dosed Sprague-Dawley rat; assay type: ADME, organism-based; conditions: in vivo, read-out: Vdss
[12] = Half-life in po or iv dosed Sprague-Dawley rat; assay type: ADME, organism-based; conditions: in vivo
[13] = Bioavailability in po dosed Sprague-Dawley rat; assay type: ADME, organism-based; conditions: in vivo
[14] = Protein binding in human plasma assessed as unbound fraction by LC-MS based equilibrium dialysis analysis; assay type: ADME, cell-free
[15] = Protein binding in Sprague-Dawley rat plasma assessed as unbound fraction by LC-MS based equilibrium dialysis analysis; assay type: ADME, cell-free
[16] = target: T2, Arachidonate 5-lipoxygenase-activating protein (Homo sapiens); assay: (§2) Inhibition of FLAP in human whole blood assessed as reduction in calcium ionophore-stimulated LTB4 production preincubated for 4 hrs followed by calcium ionophore stimulation and measured after 20 mins by EIA; assay type: tissue-based
[17] = target: T1, Arachidonate 5-lipoxygenase-activating protein; assay: as §2; assay type: tissue-based
Cytochrome P450 3A4 = Cytochrome P450 3A4 (Homo sapiens, UniProt P08684); assay: Inhibition of recombinant human CYP3A4 expressed in Escherichia coli assessed as maximum reduction in metabolite formation using coumarin based substrate by fluorescence assay
Cytochrome P450 1A2 = Cytochrome P450 1A2 (Homo sapiens, UniProt P05177); assay: Inhibition of recombinant human CYP1A2 assessed as maximum reduction in metabolite formation using coumarin based substrate by fluorescence assay; assay type: ADME
Homo sapiens = assay: Suppression of calcium ionophore-stimulated LTB4 production in CAD patient whole blood at 100 mg administered daily during phase 2 study for 12 weeks by ELISA relative to baseline; assay type: functional

Cytochrome P450 3A4, sequence (P08684 whole entry): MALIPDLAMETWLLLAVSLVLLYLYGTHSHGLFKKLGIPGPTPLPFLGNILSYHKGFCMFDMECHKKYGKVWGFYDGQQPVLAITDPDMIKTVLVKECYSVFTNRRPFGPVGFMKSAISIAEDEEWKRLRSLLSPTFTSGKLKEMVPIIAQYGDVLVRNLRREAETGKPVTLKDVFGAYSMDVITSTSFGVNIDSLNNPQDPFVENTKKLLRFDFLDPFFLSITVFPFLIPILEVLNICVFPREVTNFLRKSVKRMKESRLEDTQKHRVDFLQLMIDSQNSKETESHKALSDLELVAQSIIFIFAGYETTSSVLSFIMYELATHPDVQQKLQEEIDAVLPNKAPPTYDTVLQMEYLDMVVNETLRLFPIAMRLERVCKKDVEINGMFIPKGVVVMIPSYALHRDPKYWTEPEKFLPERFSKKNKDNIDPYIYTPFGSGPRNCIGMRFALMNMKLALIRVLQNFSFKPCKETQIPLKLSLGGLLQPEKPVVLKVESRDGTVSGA
hERG (KCNH2), sequence (Q12809 whole entry): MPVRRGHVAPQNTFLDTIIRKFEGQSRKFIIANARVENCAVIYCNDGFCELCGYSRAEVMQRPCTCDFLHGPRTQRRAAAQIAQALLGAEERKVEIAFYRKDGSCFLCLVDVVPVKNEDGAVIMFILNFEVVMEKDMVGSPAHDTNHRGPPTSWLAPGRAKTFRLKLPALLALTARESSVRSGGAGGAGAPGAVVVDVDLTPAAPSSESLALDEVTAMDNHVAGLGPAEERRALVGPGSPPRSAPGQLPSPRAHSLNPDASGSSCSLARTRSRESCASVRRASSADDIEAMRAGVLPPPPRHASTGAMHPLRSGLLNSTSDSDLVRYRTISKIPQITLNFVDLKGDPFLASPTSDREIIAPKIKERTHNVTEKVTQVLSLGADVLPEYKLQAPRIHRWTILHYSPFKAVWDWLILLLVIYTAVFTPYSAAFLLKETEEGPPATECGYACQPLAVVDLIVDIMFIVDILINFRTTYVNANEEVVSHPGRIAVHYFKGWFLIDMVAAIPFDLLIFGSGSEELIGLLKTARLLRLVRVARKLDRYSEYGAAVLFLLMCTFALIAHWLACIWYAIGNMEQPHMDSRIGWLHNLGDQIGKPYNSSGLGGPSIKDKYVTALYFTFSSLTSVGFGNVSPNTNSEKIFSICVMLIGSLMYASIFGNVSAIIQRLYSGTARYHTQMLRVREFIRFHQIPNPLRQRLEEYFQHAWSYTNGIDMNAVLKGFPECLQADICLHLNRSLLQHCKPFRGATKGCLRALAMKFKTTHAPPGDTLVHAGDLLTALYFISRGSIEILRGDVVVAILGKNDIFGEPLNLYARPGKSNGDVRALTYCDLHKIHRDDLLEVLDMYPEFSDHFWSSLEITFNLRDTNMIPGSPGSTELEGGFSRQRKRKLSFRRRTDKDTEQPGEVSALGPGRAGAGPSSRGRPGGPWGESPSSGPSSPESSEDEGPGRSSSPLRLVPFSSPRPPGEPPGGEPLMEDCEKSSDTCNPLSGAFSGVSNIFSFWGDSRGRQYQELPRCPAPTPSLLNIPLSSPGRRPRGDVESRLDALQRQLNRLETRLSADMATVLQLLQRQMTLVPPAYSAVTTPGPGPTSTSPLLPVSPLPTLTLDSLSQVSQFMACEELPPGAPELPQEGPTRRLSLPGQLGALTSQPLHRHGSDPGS
Voltage-gated inwardly rectifying potassium channel KCNH2, sequence (Q12809 whole entry): as above
Cytochrome P450 2C9, sequence (P11712 whole entry): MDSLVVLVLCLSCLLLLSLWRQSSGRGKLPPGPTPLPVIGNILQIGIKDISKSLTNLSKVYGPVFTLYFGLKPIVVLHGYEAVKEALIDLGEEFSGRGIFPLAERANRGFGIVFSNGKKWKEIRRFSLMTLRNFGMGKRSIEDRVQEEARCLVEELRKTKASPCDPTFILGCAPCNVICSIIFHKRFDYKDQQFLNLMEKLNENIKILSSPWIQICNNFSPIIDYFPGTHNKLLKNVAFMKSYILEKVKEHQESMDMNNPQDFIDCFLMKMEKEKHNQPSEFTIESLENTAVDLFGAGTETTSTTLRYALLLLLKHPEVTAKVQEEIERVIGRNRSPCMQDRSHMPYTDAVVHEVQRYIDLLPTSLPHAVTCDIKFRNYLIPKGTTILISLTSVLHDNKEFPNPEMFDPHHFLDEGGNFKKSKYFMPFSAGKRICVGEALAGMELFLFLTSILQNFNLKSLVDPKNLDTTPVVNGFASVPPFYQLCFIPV
Cytochrome P450 1A2, sequence (P05177 whole entry): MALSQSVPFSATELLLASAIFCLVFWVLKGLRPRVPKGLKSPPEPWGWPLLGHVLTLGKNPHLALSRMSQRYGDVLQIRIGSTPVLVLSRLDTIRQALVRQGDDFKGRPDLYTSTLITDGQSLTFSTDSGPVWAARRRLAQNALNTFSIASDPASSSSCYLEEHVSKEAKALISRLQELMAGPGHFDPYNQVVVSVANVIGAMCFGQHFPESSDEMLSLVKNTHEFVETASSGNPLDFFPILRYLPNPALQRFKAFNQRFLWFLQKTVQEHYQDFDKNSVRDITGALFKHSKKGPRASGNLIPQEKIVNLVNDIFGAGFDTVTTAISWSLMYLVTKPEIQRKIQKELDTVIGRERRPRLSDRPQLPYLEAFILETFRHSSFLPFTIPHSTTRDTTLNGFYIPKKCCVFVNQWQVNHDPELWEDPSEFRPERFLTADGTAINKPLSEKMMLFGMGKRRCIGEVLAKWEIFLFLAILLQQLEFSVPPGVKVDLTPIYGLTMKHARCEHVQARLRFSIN

Row | Structure (SMILES) | logD [1] | IC50 [2] | IC50 [3] | hepatocyte CLint at 1 µM [4] | Papp A→B [5] | IC50 [6] | solubility at 24 h (physchem) | fpIC50 [7] | inhibition at 10 µM (hERG (KCNH2)) | also measured
1 | Cc1nn(C)cc1NC(=O)[C@@H]1CCCC[C@H]1C(=O)c1ccc(-c2cc[nH]n2)cc1 (racemic) | 2.6 | 79.4 nM | 501 nM | < 4 µL/min/1e6 cells | 26 ×10⁻⁶ cm/s | > 12600 nM | 92 µM (≈ 36 µg/mL) |  |  | IC50 (CYP450): > 20000 nM
2 | Cc1cc(-c2ccc(C(=O)[C@@H]3CCCC[C@H]3C(=O)Nc3cn(C)nc3C#N)cc2)n[nH]1 | 3.5 |  |  | 6 µL/min/1e6 cells | 27 ×10⁻⁶ cm/s |  | 25 µM (≈ 10.4 µg/mL) | 8.5 | 23% | IC50 (Cytochrome P450 2C9): 7940 nM; Activity [8]: Non-Toxic
3 | Cn1ncc(NC(=O)[C@@H]2CCCC[C@H]2C(=O)c2ccc(-c3cc[nH]n3)cc2)c1C(F)(F)F | 3.6 | 39.8 nM | 50.1 nM | 7 µL/min/1e6 cells | 59 ×10⁻⁶ cm/s |  | 80 µM (≈ 35.6 µg/mL) | 8.4 | 32% | IC50 (Cytochrome P450 2C9): 6310 nM; Stability [9]: 83%; clearance [10]: 4.8 mL/min/kg; Vd [11]: 0.97 L/kg; half-life [12]: 3 h; bioavailability [13]: 100%; fraction unbound [14]: 0.075; fraction unbound [15]: 0.042
4 | Cc1nn(C)cc1NC(=O)[C@@H]1CCCC[C@H]1C(=O)c1ccc(-c2cc[nH]n2)cc1F (racemic) | 2.9 | 126 nM | 63.1 nM | 14 µL/min/1e6 cells | 34 ×10⁻⁶ cm/s | > 12600 nM | 500 µM (≈ 205 µg/mL) | 8 |  | IC50 (CYP450): > 20000 nM; clearance [10]: 13.3 mL/min/kg; Vd [11]: 1.1 L/kg; half-life [12]: 1.2 h; bioavailability [13]: 85%; fraction unbound [14]: 0.14; fraction unbound [15]: 0.11
5 | O=C(Nc1cnn2cccnc12)[C@@H]1CCCC[C@H]1C(=O)c1ccc(-c2cc[nH]n2)cc1 | 2.9 | 31.6 nM | 39.8 nM | 5 µL/min/1e6 cells | 12 ×10⁻⁶ cm/s | > 31600 nM | 60 µM (≈ 24.9 µg/mL) | 8.4 |  | IC50 (CYP450): > 20000 nM
6 | Cc1cc(-c2ccc3c([C@@H]4C[C@H]5C[C@H]5C[C@H]4C(=O)Nc4cn(C)nc4C(N)=O)noc3c2)n[nH]1 | 3.5 | 39.8 nM |  | 16 µL/min/1e6 cells | 23 ×10⁻⁶ cm/s |  | 12 µM (≈ 5.51 µg/mL) |  | 12% | fpIC50 [16]: 8.5; IC50 [17]: 126 nM; IC50 (Cytochrome P450 3A4): 3160 nM; Stability [9]: 69%
7 | Cc1cc(-c2ccc(C(=O)[C@@H]3CCCC[C@H]3C(=O)Nc3cn(C)nc3C(N)=O)c(F)c2)[nH]n1 | 3.5 |  |  | 18 µL/min/1e6 cells | 17 ×10⁻⁶ cm/s | > 31600 nM | 31 µM (≈ 14 µg/mL) | 8.3 |  | IC50 (Cytochrome P450 3A4): 6310 nM
8 | CC(C)(O)CNC(=O)c1cnc(NC(=O)[C@@H]2CCCC[C@H]2C(=O)c2ccc(-c3cc[nH]n3)cc2)cn1 (racemic) | 3.2 | 15.8 nM |  | 4 µL/min/1e6 cells | 3 ×10⁻⁶ cm/s |  | 111 µM (≈ 54.5 µg/mL) |  | 22% | fpIC50 [16]: 8.3; IC50 [17]: 100 nM; IC50 (Cytochrome P450 1A2): 10000 nM
9 | Cn1cc(NC(=O)[C@@H]2C[C@@H]3C[C@@H]3C[C@H]2C(=O)c2ccc(-c3cc[nH]n3)cc2)c(C(F)(F)F)n1 | 3.7 | 12.6 nM | 25.1 nM | 13 µL/min/1e6 cells | 57 ×10⁻⁶ cm/s |  | 27 µM (≈ 12.4 µg/mL) | 9 |  | IC50 (Cytochrome P450 3A4): 3980 nM; Stability [9]: 76%
10 | Cc1cc(-c2ccc(C(=O)[C@@H]3CCCC[C@H]3C(=O)Nc3cn(C)nc3C(F)F)cc2)n[nH]1 | 3.5 | 10 nM | 63.1 nM |  |  |  |  | 8.5 |  | Activity [8]: Toxic
11 | C[C@H](C#Cc1ccc(Cc2ccc(F)cc2)s1)N(O)C(N)=O [ATRELEUTON] |  |  |  |  |  |  |  |  |  | inhibition (INH) (Homo sapiens): 80%
